According to ChEMBL document CHEMBL1124663, “Design, synthesis, antineoplastic activity, and chemical properties of bis(carbamate) derivatives of 4,5-bis(hydroxymethyl)imidazole” (J Med Chem, 1989):

Columns and labels:
Type in all cases: functional
Mus musculus [1] = experiment: Body weight difference (BWD) of test animals administered with 200 mg/kg compound is determined on day 5 for L1210 tumor cells
Outline: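 L1210 leukaemia: 10^5 cells implanted ip on day 0 in mice. Freshly prepared saline suspension given ip once daily on days 1–5. Body weight difference in g (treated minus control) taken as day 5 minus day 1. Six animals per dose.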

Mus musculus [2] = experiment: The percent of the median survival time of test mice compared to control mice, administered with 50 mg/kg compound on day 14 for M5076 minus 1 tumor cells
Outline: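 M5076 sarcoma, 10^6 cells ip on day 0 in B6C3F1 mice. Drug given ip as a fresh saline suspension every fourth day (days 1, 5, 9, 13). % T/C is median survival of treated versus control mice, counting long-term survivors. Cures are 60-day survivors. Log cell kill is derived from this.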

Mus musculus [3] = experiment: The percent of the median survival time of test mice compared to control mice, administered with 100 mg/kg compound on day 5 for L1210 tumor cells
Outline: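 L1210 leukemia, 10^5 cells implanted ip on day 0. Drug given ip daily on days 1-5 as a saline suspension freshly prepared before each injection. Read-out is median survival of treated versus control mice (% T/C), and log cell kill is derived from it.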

Mus musculus [4] = experiment: The toxicity day was evaluated on day 0 for LOX tumor cells of test animals dosed with 50 mg/kg of compound; 6/6
Mus musculus [5] = experiment: The toxicity day was evaluated on day 0 for LOX tumor cells of test animals dosed with 100 mg/kg of compound; 6/6
Mus musculus [6] = experiment: Body weight difference (BWD) of test animals administered with 100 mg/kg compound is determined on […] tumor cells
Outline: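 MX-1 human mammary xenograft: solid tumour fragment (1 mm3, 0.5 mg) placed as a subrenal capsule implant on day 0 in NCR-nu mice. Fresh saline suspension dosed ip on days 1, 5 and 9. Body weight difference in g (treated minus control) recorded. Assay evaluated on day 11. Six mice per group.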

Mus musculus [7] = experiment: Body weight difference (BWD) of test animals administered with 100 mg/kg compound is determined on day 5 for P388 tumor cells
Outline: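 P388 leukaemia: about 10^6 cells in ascitic fluid inoculated ip on day 0 (CD2F1 mice). Compound given ip in normal saline as a freshly prepared solution or suspension, once daily on days 1–5. Treated-minus-control body weight difference in g, taken as day 5 minus day 1 weight. Groups of six.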

Mus musculus [8] = experiment: The percent of the median survival time of test mice compared to control mice is % T/C. It is determined for mice administered with 25 mg/kg compound on day 0 for LOX 1 tumor cells.; conditions: route intraperitoneal

SMILES: CNC(=O)OCc1nc(SC)n(C)c1COC(=O)NC
- BWD (Mus musculus [1]): -3.6 g
- T/C (Mus musculus [2]): 119%
- T/C (Mus musculus [3]): 145%
- Survivors / animals tested (Mus musculus [4]): 6
- Survivors / animals tested (Mus musculus [5]): 6
- BWD (Mus musculus [6]): -2.7 g
- BWD (Mus musculus [7]): -4.1 g
- T/C (Mus musculus [8]): 219%
